The list is not random: actives were taken first. Their share in the collection is about 1.9%.
SENP1 inh – blocks the human SENP1 SUMO protease catalytic domain. Q9P0U3. recombinant SENP1 catalytic domain, CyPet-SUMO1-YPet FRET cleavage. inhibition, % at 10 µM. 360,000 compounds, 0.21% hits. AID 624204;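 active = inhibition at least 30% at 10 µM, raw YFP signal under a set limit, fluorescence ratio 0.5 to 1.5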
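Test system: human SENP1 catalytic domain; medium: Tris pH 8 buffer plus EDTA, NaCl, BME, BSA, NP40, catalase; incubation: 50 min reaction at room temperature; technique: FRET, CFP and YFP emission; controls: no-enzyme low control and enzyme-plus-DMSO high control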
FAS TE block – inhibitors of human fatty acid synthase thioesterase domain; recombinant FAS-TE, OMFH fluorogenic substrate, fluorescence endpoint; inhibition, % at 15 µM; 360,000 compounds, 0.67% hits; AID 602261;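 active = compounds whose normalised, plate-corrected inhibition of enzyme fluorescence in the single-dose primary screen is 50% or more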
ADAM10 inh – ADAM10 inhibition, QFRET primary screen; O14672; recombinant ADAM10, EDANS/DABCYL FRET peptide cleavage, 3 h; inhibition, % at 7 µM; 370,000 compounds, 0.62% hits; AID 720582;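 active = inhibition above a per-campaign cutoff equal to the mean of compounds falling between control-based bounds plus 3 SD, cut at about 20% in these data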
ADAM17 inh – ADAM17 inhibition, QFRET primary screen; inhibition, % at 6.95 µM; 370,000 compounds, 0.83% hits; recombinant ADAM17, EDANS/DABCYL FRET peptide cleavage; AID 720648;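 active = inhibition above the mean of compounds lying between control limits plus 3 SD, set per campaign, cut at about 8.5% in these data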
Target sequence (P78536 215-824 limits assumed): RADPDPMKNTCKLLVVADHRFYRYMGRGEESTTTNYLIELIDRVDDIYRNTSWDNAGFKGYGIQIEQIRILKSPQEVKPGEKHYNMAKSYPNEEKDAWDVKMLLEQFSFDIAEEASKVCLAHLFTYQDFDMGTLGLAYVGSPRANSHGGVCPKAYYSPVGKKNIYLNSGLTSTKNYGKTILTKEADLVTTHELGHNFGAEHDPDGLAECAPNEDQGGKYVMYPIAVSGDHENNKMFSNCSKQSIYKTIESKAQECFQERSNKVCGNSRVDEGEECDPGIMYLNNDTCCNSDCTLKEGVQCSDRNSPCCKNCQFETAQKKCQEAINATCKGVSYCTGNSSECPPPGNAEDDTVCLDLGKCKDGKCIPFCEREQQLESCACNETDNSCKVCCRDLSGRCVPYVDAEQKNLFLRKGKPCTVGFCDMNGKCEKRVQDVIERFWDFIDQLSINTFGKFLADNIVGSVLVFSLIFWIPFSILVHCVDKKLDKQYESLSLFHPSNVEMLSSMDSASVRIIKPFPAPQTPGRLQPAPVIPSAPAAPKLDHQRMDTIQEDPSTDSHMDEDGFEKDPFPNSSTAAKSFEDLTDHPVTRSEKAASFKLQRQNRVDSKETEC
SENP1 conf – SENP1 (human) inhibition, single concentration confirmation. 520 compounds, 34% hits. AID 651678. recombinant SENP1, CyPet-SUMO1-YPet FRET cleavage. inhibition, % at 10 µM. shares compounds with SENP1 inh; in the data active = inhibition mostly above about 35%, no sharp cut-off; inactive = mostly below about 32%
SENP1 kinetic – confirmation of human SENP1 SUMO protease inhibitors, kinetic; 520 compounds, 26% hits; shares compounds with SENP1 inh; inhibition, % at 10 µM; AID 651690; recombinant SENP1, CyPet-SUMO1-YPet FRET kinetic cleavage; in the data active = inhibition mostly above about 32%, no sharp cut-off; inactive = mostly below about 29%
Large screens that a line does not name were inactive (follow-up assays come after a bar, where shown).

Cc1nn(-c2ccccc2)c(Cl)c1/C=N/NC(=O)c1cccc(S(=O)(=O)N2CCCC2)c1	none
CNc1ccc(/C=C(\C#N)c2ccccn2)cc1[N+](=O)[O-]	SENP1 inh 46.3 | SENP1 conf inactive | SENP1 kinetic inactive
Cc1ccc(COn2c(-c3ccc(Cl)cc3Cl)nc3ncccc32)cc1	none
Cc1ccc(CNC(=O)c2ccc(Cn3nc(C)c(Cl)c3C)o2)cc1	none
COc1ccc(O)c(C(=O)c2cc(C#N)c(=O)n(CC3CCCO3)c2)c1 (configuration not stated)	SENP1 inh 38.9 | SENP1 conf inactive | SENP1 kinetic 35.8
O=C(OCc1cn(Cc2ccc(F)cc2F)nn1)N1CCCC1	none (no result: SENP1 inh, FAS TE block)
COc1ccc(-c2nc3ncccn3c2Nc2ccccc2)cc1	SENP1 inh 37 | SENP1 conf inactive | SENP1 kinetic inactive
N#CC1=C(N)Oc2cc(Nc3ccccc3)ccc2C1c1ccncc1 (configuration not stated)	SENP1 inh 76.7 | SENP1 conf 30.6 | SENP1 kinetic inactive
Cc1ccc(S(=O)(=O)N2CCOC2CNC(=O)C(=O)NCCc2ccccc2)cc1 (configuration not stated)	none
CCCCOc1ccc(C(=O)NC2CCCCN(Cc3cccc(C(F)(F)F)c3)C2=O)cc1 (configuration not stated)	none (no result: SENP1 inh, FAS TE block)
CCCCCCNC(=O)O[C@@]12CN(S(=O)(=O)c3ccc(C)cc3)C[C@]1(O)Cn1c(=O)n(CCCCCC)c(=O)n1C2	none
CCCCNc1c(-c2cccnc2)nc2nc(C)cc(C)n12	SENP1 inh 36 | SENP1 conf inactive | SENP1 kinetic inactive
CCCC[C@@H]1C(=O)N2N=Cc3cc4ccccc4cc3[C@H]2N2N=Cc3cc4ccccc4cc3[C@@H]12	none (no result: SENP1 inh, FAS TE block)
Cc1ccc2n(n1)c(=O)c(Cc1ccccc1)c([O-])[n+]2-c1ccccc1	SENP1 inh 34.9 | SENP1 conf 53.1 | SENP1 kinetic 34.8
CCOC(=O)CSc1nc2cc(C)ccc2cc1C#N	SENP1 inh 54.7 | SENP1 conf inactive | SENP1 kinetic inactive
Nc1cc2ccccc2cc1NS(=O)(=O)N1CCCCC1	none (no result: SENP1 inh, FAS TE block)
CC(=O)Nc1cc(-c2ccc(N3CCN(C)CC3)cc2)cn2c(-c3cccc(C(C)=O)c3)cnc12	SENP1 inh 37 | SENP1 conf inactive | SENP1 kinetic inactive
CCCC(=O)OCCNc1cc(SCc2ccco2)c2nonc2c1[N+](=O)[O-]	none
COc1ccc(C2(CNC(=O)c3cccc([N+](=O)[O-])c3)CCOCC2)cc1OC	none
CCOc1cc(N2CCOCC2)c(OCC)cc1NC(=O)CCS(=O)(=O)c1ccc(Cl)cc1	SENP1 inh 37 | SENP1 conf inactive | SENP1 kinetic inactive
Cc1cc2cc(C#N)c(SCC(=O)Nc3nonc3C)nc2cc1C	SENP1 inh 64.8 | SENP1 conf inactive | SENP1 kinetic inactive
Cc1nn(-c2ccccc2)c(Cl)c1/C=N/Nc1nc2ccccc2n1C	SENP1 inh 33 | SENP1 conf inactive | SENP1 kinetic inactive
Cc1cccc2nc(-c3cccnc3)c(Nc3ccccc3)n12	none
COc1ccc(NC(=O)CCC(=O)c2ccc(-c3ccccc3)cc2)cc1	SENP1 inh 40 | SENP1 conf inactive | SENP1 kinetic inactive
CC(C)(C)c1ccc(S(=O)(=O)N2CCC(c3cn4ccccc4n3)CC2)cc1	none (no result: SENP1 inh, FAS TE block)
COCC#Cc1ccc(CC[C@H]2O[C@H]3CC[C@@H](CO)O[C@H]3C[C@H]2n2cc(C3CC3)nn2)cc1	none (no result: SENP1 inh, FAS TE block)
COc1ccc(Cl)cc1NC(=O)C/C(C)=N/NC(=O)CCc1ccccc1	none
CCn1cc(C(=O)O)c(=O)c2cc(F)c(N/N=C/c3ccccc3[N+](=O)[O-])cc21	SENP1 inh 34 | SENP1 conf inactive | SENP1 kinetic inactive
Cc1ccc(NC(=O)C2CCN(S(=O)(=O)c3cccs3)CC2)cc1C	none (no result: ADAM10 inh, ADAM17 inh)
Cc1cccc(C)c1NC(=O)C1(C)CSCC(=O)N1CCc1ccccc1F (configuration not stated)	none (no result: FAS TE block)
COc1ccc(/C=N/N2C(=O)CSC2=S)cc1Br	SENP1 inh 40.2 | SENP1 conf 45.9 | SENP1 kinetic 31.1
CN1C(=O)/C(=C/c2ccc(OC(=O)c3ccco3)cc2)SC1=S	SENP1 inh 46 | SENP1 conf inactive | SENP1 kinetic inactive
O=C(NN1C(=O)C2C(c3ccccc3)C=CC(c3ccccc3)C2C1=O)c1ccccc1 (configuration not stated)	SENP1 inh 41 | SENP1 conf inactive | SENP1 kinetic inactive
COc1ccc2oc(=O)c(/C(N)=N/NC(=O)c3ccncc3)cc2c1	SENP1 inh 37 | SENP1 conf inactive | SENP1 kinetic inactive
COC(=O)[C@H](CC(C)C)N(CCc1cn(Cc2ccc(C)cc2)nn1)S(=O)(=O)c1ccc(F)cc1Br	none (no result: SENP1 inh, FAS TE block)
CCN1C(=O)[C@H]2[C@@H](c3ccc(-c4cccc(Cl)c4)c(OC)c3)N[C@@](CC(C)C)(C(=O)OC)[C@H]2C1=O	none
CC(C)[C@H]1Cn2nnc(-c3ccccc3)c2Cn2c3ccccc3c(=O)n21	none (no result: SENP1 inh, FAS TE block)
CCCSc1cc(NCCOC(C)=O)c([N+](=O)[O-])c2nonc12	none
COc1ccc(-c2ccc3c(c2)S(=O)(=O)c2cccc(C(=O)NCCOc4ccccc4)c2C3=O)cc1OC	SENP1 inh 59.1 (no result: ADAM10 inh, ADAM17 inh) | SENP1 conf 68.2 | SENP1 kinetic 49.4
Cc1nc(-c2cccc(NC(=O)c3cc4cc(Br)ccc4oc3=O)c2)cs1	SENP1 inh 37.8 | SENP1 conf inactive | SENP1 kinetic inactive
COCc1cn(-c2ccc3c(c2)[C@@]2(CC(=O)N(C)C2c2ccccc2)C(=O)N3CC(C)C)nn1 (some centres not stated)	none (no result: SENP1 inh, FAS TE block)
COc1cccc2c1[C@H](/C=C/c1ccccc1)[C@@H]([C@H](O)COC(C)=O)OC2	none (no result: SENP1 inh, FAS TE block)
CCN(CC)CCN(C(=O)c1ccc2ccccc2c1)c1nc2cc3c(cc2s1)OCO3	none
C[C@@H]1CN([C@@H](C)CN(C)C)C(=O)c2cc(NC(=O)Nc3ccccc3)ccc2O[C@@H](C)CCCCO[C@H]1CN(C)S(=O)(=O)c1ccc(F)cc1	none (no result: SENP1 inh, FAS TE block)
CCOC(=O)c1c(NC(=O)c2cc(-c3ccc(O)cc3)on2)sc(C(C)=O)c1C	SENP1 inh 31.3 | SENP1 conf inactive | SENP1 kinetic inactive
CC(C)(C)OC(=O)NCc1cc(F)ccc1/C=C/S(=O)(=O)NCc1ccccc1	none (no result: SENP1 inh, FAS TE block)
Nc1ccc2c(c1)-c1ccc(F)cc1C2=O	SENP1 inh 82 | SENP1 conf 49 | SENP1 kinetic inactive

Assay outcomes as filed in PubChem.
